From ChEMBL document CHEMBL1131034, “Synthesis and pharmacological characterization of novel 6-fluorochroman derivatives as potential 5-HT1A receptor antagonists” (J Med Chem, 1998)
pKi: −log10 of the molar value.

How the values were obtained:
[1] = target: T1, 5-hydroxytryptamine receptor 1A (Homo sapiens) (UniProt P08908); experiment: Antagonist activity against CHO cells expressing the human 5-hydroxytryptamine 1A receptor in a forskolin stimulated adenylate cyclase (FSC) assay.; type: functional, cell-based
T1 sequence (whole entry): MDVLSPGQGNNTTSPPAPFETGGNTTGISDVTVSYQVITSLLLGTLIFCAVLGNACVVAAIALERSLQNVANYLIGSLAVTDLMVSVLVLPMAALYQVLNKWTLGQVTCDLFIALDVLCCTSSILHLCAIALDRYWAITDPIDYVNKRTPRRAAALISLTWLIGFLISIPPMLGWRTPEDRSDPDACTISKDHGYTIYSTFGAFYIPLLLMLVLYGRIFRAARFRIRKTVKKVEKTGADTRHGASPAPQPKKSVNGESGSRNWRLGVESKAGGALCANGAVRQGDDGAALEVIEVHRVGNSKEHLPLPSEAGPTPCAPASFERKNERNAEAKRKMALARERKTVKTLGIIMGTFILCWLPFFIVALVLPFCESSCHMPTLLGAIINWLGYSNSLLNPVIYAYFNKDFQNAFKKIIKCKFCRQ

[2] = target: T2, 5-hydroxytryptamine receptor 1A (Rattus norvegicus, UniProt P19327); experiment: Binding affinity against 5-hydroxytryptamine 1A receptor on rat hippocampus using [3H]8-OH-DPAT as radioligand.; type: tissue-based
T2 sequence (P19327 whole entry): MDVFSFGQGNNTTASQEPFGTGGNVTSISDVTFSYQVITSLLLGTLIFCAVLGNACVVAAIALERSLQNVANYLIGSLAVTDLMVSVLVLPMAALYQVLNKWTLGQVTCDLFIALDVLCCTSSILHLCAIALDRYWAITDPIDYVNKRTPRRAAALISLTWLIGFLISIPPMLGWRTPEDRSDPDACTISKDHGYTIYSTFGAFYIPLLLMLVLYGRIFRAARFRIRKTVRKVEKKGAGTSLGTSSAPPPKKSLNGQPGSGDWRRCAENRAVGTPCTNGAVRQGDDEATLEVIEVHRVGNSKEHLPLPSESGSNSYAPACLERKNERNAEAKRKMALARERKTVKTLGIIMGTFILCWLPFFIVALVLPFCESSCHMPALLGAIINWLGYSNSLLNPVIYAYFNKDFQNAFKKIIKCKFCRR

[3] = target: T3, Adrenergic receptor alpha-1 (Rattus norvegicus, UniProt P15823+P23944+P43140); experiment: Binding affinity against alpha-1 adrenergic receptor on rat cortex using [3H]-prazosin as radioligand.; type: tissue-based, Brain
T3 sequence (P15823 whole entry): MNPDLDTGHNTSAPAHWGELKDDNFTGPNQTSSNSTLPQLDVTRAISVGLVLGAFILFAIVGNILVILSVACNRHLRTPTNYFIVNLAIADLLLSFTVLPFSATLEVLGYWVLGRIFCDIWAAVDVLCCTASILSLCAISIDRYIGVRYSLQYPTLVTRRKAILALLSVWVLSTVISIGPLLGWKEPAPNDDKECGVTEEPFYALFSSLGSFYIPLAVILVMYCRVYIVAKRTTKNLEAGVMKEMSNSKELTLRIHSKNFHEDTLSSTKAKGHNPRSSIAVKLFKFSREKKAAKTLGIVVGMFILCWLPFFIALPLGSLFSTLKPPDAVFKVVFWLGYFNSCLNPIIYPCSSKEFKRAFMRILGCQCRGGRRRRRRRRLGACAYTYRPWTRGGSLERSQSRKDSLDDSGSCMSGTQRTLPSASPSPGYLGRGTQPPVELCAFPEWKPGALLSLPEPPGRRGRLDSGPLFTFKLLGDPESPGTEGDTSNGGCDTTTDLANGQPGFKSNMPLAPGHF
T3 sequence (P23944 whole entry): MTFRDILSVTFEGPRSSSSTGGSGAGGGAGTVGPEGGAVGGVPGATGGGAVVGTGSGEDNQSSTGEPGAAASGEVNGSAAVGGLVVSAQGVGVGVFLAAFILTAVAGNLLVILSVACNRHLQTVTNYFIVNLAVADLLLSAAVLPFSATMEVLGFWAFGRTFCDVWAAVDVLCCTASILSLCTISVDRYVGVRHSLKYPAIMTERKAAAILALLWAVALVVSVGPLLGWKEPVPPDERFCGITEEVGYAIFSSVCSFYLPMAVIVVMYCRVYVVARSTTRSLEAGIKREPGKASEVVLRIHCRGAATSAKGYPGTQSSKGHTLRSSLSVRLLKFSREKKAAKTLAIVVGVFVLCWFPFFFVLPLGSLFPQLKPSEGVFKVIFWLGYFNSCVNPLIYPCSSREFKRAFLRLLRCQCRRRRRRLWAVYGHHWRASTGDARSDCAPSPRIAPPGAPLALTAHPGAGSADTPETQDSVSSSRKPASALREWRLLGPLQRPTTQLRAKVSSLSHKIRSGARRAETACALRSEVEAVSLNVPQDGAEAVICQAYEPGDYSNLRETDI
T3 sequence (P43140 whole entry): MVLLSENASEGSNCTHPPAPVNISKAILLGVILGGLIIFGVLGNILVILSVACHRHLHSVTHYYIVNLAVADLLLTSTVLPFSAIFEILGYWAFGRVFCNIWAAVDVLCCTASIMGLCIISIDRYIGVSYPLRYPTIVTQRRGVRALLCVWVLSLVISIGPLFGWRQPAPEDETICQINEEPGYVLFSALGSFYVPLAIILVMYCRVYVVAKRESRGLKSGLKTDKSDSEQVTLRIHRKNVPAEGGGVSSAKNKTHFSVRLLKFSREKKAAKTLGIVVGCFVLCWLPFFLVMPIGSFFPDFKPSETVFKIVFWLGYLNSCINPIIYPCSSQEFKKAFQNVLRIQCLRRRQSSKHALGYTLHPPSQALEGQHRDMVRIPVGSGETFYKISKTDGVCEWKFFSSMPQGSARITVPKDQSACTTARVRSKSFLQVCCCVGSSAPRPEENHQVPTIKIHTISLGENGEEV

D(2) dopamine receptor = D(2) dopamine receptor (Rattus norvegicus, UniProt P61169); experiment: Binding affinity against dopamine receptor D2 on rat striatum using [3H]spiperone as radioligand.; type: tissue-based
[4] = target: Serotonin 1a (5-HT1a) receptor/Adrenergic receptor alpha-1 (Rattus norvegicus) (UniProt P15823+P23944+P43140+P19327); experiment: Selectivity for 5-HT1A receptor of rat hippocampus and alpha-1 adrenergic receptor of rat cortex.; type: tissue-based
[5] = Binding affinity (Ki) ratio of D2 receptor of rat striatum and 5-HT1A receptor of rat hippocampus.; type: tissue-based
Rattus norvegicus [6] = experiment: In vivo antagonist activity was measured as forepaw treading(FT) in a behavioral response test in reserpinized rats upon subcutaneous administration; type: functional
Summary of the method: (§1)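 Male Wistar rats given reserpine 18 h before use. Test compound or vehicle given 15 min before 8-OH-DPAT (0.25 mg/kg sc). Starting 3 min after agonist, forepaw treading and flat body posture scored every 3 min for 15 min on a ranked intensity scale. Doses expressed as free base. Mean ± SEM; Mann–Whitney U-test against vehicle control.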

Rattus norvegicus [7] = experiment: In vivo antagonist activity was measured as flat body posture (FBP) in a behavioral response test in reserpinized rats at 3 mg/kg(sc) dose.; type: functional; summary of the method: as §1
Rattus norvegicus [8] = experiment: In vivo antagonist activity was measured as flat body posture (FBP) in a behavioral response test in reserpinized rats upon subcutaneous administration; type: functional; summary of the method: as §1
Rattus norvegicus [9] = experiment: In vivo antagonist activity was measured as forepaw treading(FT) in a behavioral response test in reserpinized rats at 3 mg/kg(sc) dose.; type: functional; summary of the method: as §1
Rattus norvegicus [10] = experiment: In vivo antagonist activity was measured as flat body posture (FBP) in a behavioral response test in reserpinized rats at 1 mg/kg(sc) dose.; type: functional; summary of the method: as §1
Rattus norvegicus [11] = experiment: In vivo antagonist activity was measured as forepaw treading(FT) in a behavioral response test in reserpinized rats at 1 mg/kg(sc) dose.; type: functional; summary of the method: as §1

Sequence of D(2) dopamine receptor (P61169 whole entry): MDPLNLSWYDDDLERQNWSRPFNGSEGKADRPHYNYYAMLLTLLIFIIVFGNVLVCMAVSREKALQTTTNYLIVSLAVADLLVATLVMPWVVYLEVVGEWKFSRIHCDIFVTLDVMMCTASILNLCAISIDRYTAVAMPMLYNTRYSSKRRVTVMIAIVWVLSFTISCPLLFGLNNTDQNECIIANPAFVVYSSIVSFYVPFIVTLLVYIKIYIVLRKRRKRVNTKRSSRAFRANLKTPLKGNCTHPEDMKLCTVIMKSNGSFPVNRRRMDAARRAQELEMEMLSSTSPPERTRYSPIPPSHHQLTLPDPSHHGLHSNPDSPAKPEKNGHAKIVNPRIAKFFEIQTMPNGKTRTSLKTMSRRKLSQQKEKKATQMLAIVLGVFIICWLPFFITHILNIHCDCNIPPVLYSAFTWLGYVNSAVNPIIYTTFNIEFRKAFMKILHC

Row | SMILES | FSC recovery [1] [%] | pKi [2] | Ki [3] [nM] | pKi (D(2) dopamine receptor) | Selectivity [4] | Ratio [5] | Behavior score (Rattus norvegicus [6]) | Behavior score (Rattus norvegicus [7]) | Behavior score (Rattus norvegicus [8]) | Behavior score (Rattus norvegicus [9]) | Behavior score (Rattus norvegicus [10]) | Behavior score (Rattus norvegicus [11])
1 | COc1ccc(CCCCNCCOc2cc(F)cc3c2OC(C)(C)CC3)cc1 | 44 | 9.36 | 3.57 | 9.83 | 8.2 | 0.34 | – | – | – | – | – | –
2 | O=C1CCOc2c(OCCNCCCCc3ccccc3)cc(F)cc21 | 16 | 7.38 | 91.5 | 7.36 | 2.2 | 1.1 | – | – | – | – | – | –
3 | O=C1CCOc2c(OCCNCCCCc3ccc4c(c3)OCCO4)cc(F)cc21 | 65 | 8.59 | 303 | 7.60 | 120 | 9.7 | 7.7 | 8.5 | 11 | 5.8 | – | –
4 | COc1ccccc1CCCCNCCOc1cc(F)cc2c1OCCC2=O | 44 | 7.62 | 75.6 | 7.63 | 3.2 | 0.99 | – | – | – | – | – | –
5 | CCCN(CCCCc1ccc2c(c1)OCO2)CCOc1cc(F)cc2c1OCCC2=O | 6 | 7.16 | 734 | 5.81 | 11 | 22 | – | – | – | – | – | –
6 | O=C1CCOc2c(OCCNCCCCc3ccc(O)cc3)cc(F)cc21 | 26 | 7.25 | 120 | 7.63 | 2.2 | 0.42 | – | – | – | – | – | –
7 | COc1ccc(CCCCNCCOc2cc(F)cc3c2OCCC3)cc1 | 121 | – | – | – | 12 | 1.2 | 8.8 | 3 | 11.5 | 0.5 | 3.8 | 1.8
8 | COc1ccc(CCNCCOc2cc(F)cc3c2OCCC3O)cc1 (stereo not drawn) | 68 | 8.63 | 13.5 | 8.52 | 5.8 | 1.3 | – | – | – | – | – | –
9 | COc1ccc(CCCCNCCOc2cc(F)cc3c2OCCC3OC)cc1 (stereo not drawn) | 111 | 7.74 | 175 | 8.04 | 9.6 | 0.5 | – | – | – | – | – | –
10 | COc1cccc(CCCCNCCOc2cc(F)cc3c2OCCC3=O)c1 | 3 | 7.36 | 249 | 6.95 | 5.7 | 2.6 | – | – | – | – | – | –
11 | COc1ccc(CCCCNCCOc2cc(F)cc3c2OC(C)CC3)cc1 (stereo not drawn) | 53 | 9.57 | 4.07 | 9.51 | 15 | 1.2 | – | – | – | – | – | –
12 | CN(C)c1ccc(CCCCNCCOc2cc(F)cc3c2OCCC3=O)cc1 | 37 | 7.55 | 574 | 7.46 | 20 | 1.2 | – | – | – | – | – | –
13 | COc1ccc(CCCCNCCOc2cc(F)cc3c2OCC/C3=N/O)cc1 | 83 | 7.56 | 207 | 7.93 | 7.5 | 0.42 | – | – | – | – | – | –
14 | COc1ccc(CCNCCOc2cc(F)cc3c2OCCC3=O)cc1 | 9 | 8.39 | 317 | 7.42 | 78 | 9.4 | – | – | – | – | – | –
15 | COc1ccc(CCCNCCOc2cc(F)cc3c2OC(C)CC3)cc1 (stereo not drawn) | 40 | 8.02 | 19.9 | 8.30 | 2.1 | 0.52 | – | – | – | – | – | –
16 | CCOc1ccc(CCCCNCCOc2cc(F)cc3c2OCCC3=O)cc1 | 52 | 7.74 | 663 | 7.26 | 37 | 3.1 | – | – | – | – | – | –
